Assay outcomes as filed in PubChem.
Compounds with a hit are over-represented: about 1.8% of the library has one in this group of screens.
HKDC1 inhibitor: HKDC1 (human) hexokinase inhibition; Q2TB90; recombinant HKDC1, G6PDH/diaphorase resazurin coupled fluorescence; inhibition, % at 20 µM; hit rate 0.16% among 340,000;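 active means inhibition above about 35% when tested at 20 µM, limit read from the data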
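Material: recombinant HKDC1 hexokinase; Amount: HKDC1 at 5 µg/mL; Medium: Tris pH 8.0 buffer with MgCl2, Tween-20, BSA, BME; Schedule: 90 min reaction incubation at room temperature, dark; Technique: coupled resazurin fluorescence, excitation 525 nm, emission 613 nm.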
SUMO1 PPI mod: alters human SUMO1 binding to SIM partners; P63165; SUMO1 binding to a labelled peptide, TR-FRET, 1 h; inhibition, % at 20 µM; hit rate 0.33% among 360,000; AID 602429; in the data active means inhibition above about 37%
Target sequence (P63165 whole entry, looked up): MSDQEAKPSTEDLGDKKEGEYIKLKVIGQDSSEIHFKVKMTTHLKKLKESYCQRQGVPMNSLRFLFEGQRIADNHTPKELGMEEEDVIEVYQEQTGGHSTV
LMPTP inh: LMPTP (human) inhibition. recombinant LMPTP-A, OMFP fluorogenic substrate, fluorescence intensity. hit rate 0.22% among 360,000. P24666. inhibition, % at 20 µM;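 active means compounds that cut the enzyme signal by at least half of the control window in the single-dose screen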
Target sequence (P24666 whole entry, looked up): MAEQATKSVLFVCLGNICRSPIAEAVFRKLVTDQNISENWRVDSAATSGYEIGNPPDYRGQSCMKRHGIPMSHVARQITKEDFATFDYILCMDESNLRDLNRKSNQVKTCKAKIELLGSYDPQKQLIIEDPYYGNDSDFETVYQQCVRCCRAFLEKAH
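Test system: LMPTP-A phosphatase enzyme. Amount: LMPTP-A at 0.625 nM final in the reaction. Reagent: OMFP substrate, 400 µM final. Times: 50 min at room temperature. Signal: endpoint fluorescence intensity from OMFP dephosphorylation. Read-out basis: % inhibition. Benchmarks: no-enzyme and uninhibited controls.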
Scp-1 inhibitor: inhibitors of human Scp-1 phosphatase; hit rate 0.88% among 340,000; inhibition, % at 20 µM; Q9GZU7; AID 493091; Recombinant Scp1, phosphopeptide, malachite green phosphate absorbance;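 active means inhibition above about 50% at 20 µM, limit read from the data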
Target sequence (Q9GZU7 76-261 limits assumed): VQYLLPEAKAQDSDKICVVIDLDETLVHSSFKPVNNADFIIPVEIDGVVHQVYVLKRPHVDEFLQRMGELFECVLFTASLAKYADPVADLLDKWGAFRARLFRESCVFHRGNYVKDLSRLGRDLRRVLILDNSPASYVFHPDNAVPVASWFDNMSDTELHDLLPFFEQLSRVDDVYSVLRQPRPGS
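Times: enzyme reaction 45 min at room temperature, colour 5 min, stabilisation 30 min. Material: SCP-1 catalytic fragment, aa 76-261. Medium: Acidic Tris acetate buffer with magnesium and detergent. Signal: colorimetric free-phosphate detection, absorbance 630 nm. Read-out basis: % inhibition of SCP-1 phosphate liberation. Reagent: Phosphorylated 17-residue peptide substrate.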
STEP block: STEP (human) phosphatase inhibition; P54829; recombinant STEP, OMFP fluorogenic substrate, fluorescence; inhibition, % at 20 µM; hit rate 0.25% among 360,000;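 active means inhibition at 20 µM, scaled per plate between control wells, above about 37%, limit read from the data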
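Material: STEP (striatal-enriched tyrosine phosphatase) enzyme, cell-free | Medium: 50 mM Bis-Tris pH 6.0 with 2.5 mM DTT and 0.005% Tween 20 | Read-out: Percent inhibition scaled to no-enzyme and uninhibited-enzyme controls, plate-pattern corrected | Signal: Fluorescence read at 480 nm ex / 540 nm em | Times: 20 min reaction, room temperature, in the dark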
DNMT1 block: blocks human DNA methyltransferase DNMT1; DNMT1 molecular beacon, Hinp1I cleavage, fluorescence; inhibition (reported as % activation of signal), % at 10 µM; hit rate 0.83% among 360,000; AID 588458; in the data active means inhibition above about 50%
Scp1 confirm: confirmation of human Scp-1 phosphatase inhibitors; shares compounds with Scp-1 inhibitor; recombinant SCP-1 catalytic domain, phosphate release, malachite green absorbance; inhibition, % at 20 µM; hit rate 61% among 2,500
Scp-1 MG ctr: colorimetric interference in Scp-1 counter-screen | shares compounds with Scp-1 inhibitor | Colorimetric interference counterscreen, malachite green absorbance 630 nm | apparent inhibition (interference), % at 20 µM | 2,500 tested, under 10 active | AID 540313;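 further: compounds added after enzyme reaction finished so only phosphate colour detection is probed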
Scp1 DSF: Scp-1 (human) binding by thermal shift; shares compounds with Scp-1 inhibitor; Recombinant SCP1, Sypro Orange thermal shift Tm; thermal shift relative to vanadate control, % at 40 µM; hit rate 25% among 1,500; AID 540329;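 active means substances whose mean melting-temperature shift, as a percentage of the reference inhibitor's shift, reaches about 5.3%, limit read from the data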
A number is an active result; - = inactive; . = not tested or not shown; ! = a repeat was not active.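 How the source made its calls, unless noted: active means inhibition of at least 30% at 20 µM; inactive means the rest.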

SMILES | HKDC1 inhibitor | SUMO1 PPI mod | LMPTP inh | Scp-1 inhibitor | STEP block | DNMT1 block | Scp1 confirm | Scp-1 MG ctr | others
COc1cc(/C=C/c2ccc(O)cc2)cc(OC)c1 | - | - | - | - | - | - | . | .
Cc1cc(C)n2nc(C(=O)OCC(=O)c3ccccc3)nc2n1 | - | - | - | 72.9 | - | - | - | -
CSc1ccccc1NC(=O)c1cc2ncc(Br)cn2n1 | - | - | - | 60.0 | - | - | 50.3 | - | Scp1 DSF=-
Cc1cccn2c(=O)c3cc(C(=O)NC4CCCC4)n(C)c3nc12 | - | - | - | 67.6 | - | - | - | -
COc1cccc(N2C(=O)CC(N3CCN(CCN=CC4=C(O)CC(C)(C)CC4=O)CC3)C2=O)c1 (stereo not drawn) | - | - | - | - | - | - | . | .
O=C(Cc1ccc(S(=O)(=O)N2CCOCC2)s1)N1CCN(c2cccc(C(F)(F)F)c2)CC1 | - | - | - | - | - | - | . | .
COc1ccccc1C(=O)Nc1nnc(-c2ccc(F)cc2)s1 | - | - | - | - | - | - | . | .
CCNC(=O)C1(C)CCN(C(=O)c2ccc(OC(F)F)cc2)C1 (stereo not drawn) | . | - | - | . | - | - | . | .
Cc1cc(C)c(NC(=S)N(CCc2ccncc2)C(C)C)c(C)c1 | - | - | - | 61.0 | - | - | - | -
CCOC(=O)c1c(NC(=O)COC(=O)c2ccc(C)s2)sc2c1CC(C)(C)NC2(C)C | - | - | - | - | - | - | . | .
COc1ccc(OCC(=O)Nc2cccc(-c3nc4ccccc4o3)c2)cc1 | - | - | - | - | - | - | . | .
O=C(NCc1ccco1)c1nc2c(nnn2Cc2ccccc2Cl)c(=O)[nH]1 | - | - | - | - | - | - | . | .
CC1(C)C(=O)Nc2ccccc2N1C(=O)COc1ccccc1C#N | - | - | - | 50.2 | - | - | 58.6 | - | Scp1 DSF=-
Cc1ccc(NC(=O)COc2ccc(/C=N/NC(=O)CSCc3ccccc3)cc2)cc1 | - | - | - | 84.8 | - | - | 70.0 | - | Scp1 DSF=-
Cc1nn(CC(=O)NCc2cccc3ccccc23)c(=O)c2ccccc12 | - | - | - | - | - | - | . | .
O=C1c2cc(Cl)ccc2-c2c(O)cc(Cl)cc21 | - | - | - | - | - | - | . | .
COc1cccc(OCc2cc(C(=O)N(C)CCOc3ccc(C)cc3)no2)c1 | - | - | - | 55.1 | - | - | - | -
O=C1c2cccc3cccc(c23)C(=O)N1/N=C/c1ccc(O)cc1O | - | - | - | - | - | - | . | .
Cc1ccc(-c2csc(C3=C(O)CN(NC(=O)c4ccc([N+](=O)[O-])cc4)C3=N)n2)cc1 | - | - | - | - | - | - | . | .
CCOc1ccc(C(=O)Nc2ccc(-c3cc4ccccc4oc3=O)c(C)c2)cc1[N+](=O)[O-] | - | - | - | 60 | - | - | 41 | - | Scp1 DSF=-
COc1ccc(CN2CCN(C(=O)Cn3nc(C(=O)O)c4ccccc4c3=O)CC2)cc1F | - | - | - | 57 | - | - | - | -
COc1ccc([C@H]2CC(=O)C=C(c3ccnc4ccc(Cl)cc34)C2)cc1 | - | - | - | 59.1 | - | - | - | -
CC1(c2cccc(Br)c2)NC(=O)N(CC(=O)Nc2ccc3c(c2)OCO3)C1=O (stereo not drawn) | - | - | - | - | - | - | . | .
CC1Sc2ccc(S(=O)(=O)CCC(=O)N3CCN(c4cccc(Cl)c4)CC3)cc2NC1=O (stereo not drawn) | - | - | - | - | - | - | . | .
CCOC(=O)C(=O)Cc1cccnn1 | - | 43.4 | - | 74.7 | - | 66.3 | 44.3 | - | Scp1 DSF=12.2
SMILES | HKDC1 inhibitor | SUMO1 PPI mod | LMPTP inh | Scp-1 inhibitor | STEP block | DNMT1 block | Scp1 confirm | Scp-1 MG ctr | others
Cc1cc(OCC(=O)OCC(=O)N2c3ccccc3NC(=O)C2(C)C)ccc1Cl | - | - | - | 59.8 | - | - | 57.2 | - | Scp1 DSF=-
N=C1C(c2nc(-c3cccc([N+](=O)[O-])c3)cs2)=C(O)CN1NC(=O)c1ccco1 | - | - | - | 68.5 | - | - | - | -
O=C1/C(=C\c2ccc(O)cc2)SC(=S)N1c1cccnc1 | - | - | - | 98 | - | - | - | -
COc1ccc(-n2nc(C(=O)Nc3nc4ccc(OC)cc4s3)c3ccccc3c2=O)cc1 | - | - | - | 67.8 | - | - | - | -
C[C@H](CO)N1C[C@H](C)[C@@H](CN(C)Cc2ccc(Cl)c(Cl)c2)Oc2c(NS(=O)(=O)c3cn(C)cn3)cccc2C1=O | - | - | - | 59.1 | - | - | - | -
CCC1=Nc2cc(C(=O)NCCCOC(C)C)ccc2Sc2ccccc21 | - | - | - | 62.8 | - | - | - | -
Nn1c(SCC(=O)Nc2ccc3c(c2)OCCO3)nnc1C(F)(F)F | - | - | - | 99.6 | - | - | - | -
C/C(CC1CC(COCC(C)C)OC1=O)=N\Nc1nc(-c2ccccc2)cs1 (stereo not drawn) | - | - | - | - | - | - | . | .
COC(=O)c1ccc(NC(=S)N2CCC(C(N)=O)CC2)cc1 | - | - | - | 68 | - | - | - | -
O=C(Cn1c2[n+](c3ccc(C(F)(F)F)cc31)CCCCC2)Nc1ccccc1 | - | - | - | 61.6 | - | - | - | -
COc1ccc(Cn2cc(C(=O)O)c(=O)c3ccccc32)cc1 | - | - | - | - | - | - | . | .
O=C(Cc1ccc(S(=O)(=O)N2CCCC2)s1)N1CCN(c2ccccc2)CC1 | - | - | - | - | - | - | . | .
CCOP(=O)(OCC)C(C#N)=C1SCN(c2ccccc2)CS1 | - | - | - | - | - | - | . | .
c1ccc2[nH]c(-c3ccnc4ccccc34)nc2c1 | - | - | - | 100! | - | - | 79 | - | Scp1 DSF=-
COc1ccccc1NS(=O)(=O)c1ccc2[nH]c(=S)oc2c1 | - | - | - | 58.7 | - | - | - | -
Cc1cccc(C)c1NC(=O)CCCCCC1NC(=O)NC1C (stereo not drawn) | - | - | - | - | - | - | - | -
O=C(O)c1ccc(COc2ccc3c4c(c(=O)oc3c2)CCC4)o1 | - | - | - | 50.1 | - | - | 45.2 | - | Scp1 DSF=-
CC1(C)NC(=O)N(CCCCOc2cccc(C(F)(F)F)c2)C1=O | - | - | - | - | - | - | - | -
CC(C)(C)NC(=O)C1CCN(S(=O)(=O)c2cccc(C(F)(F)F)c2)CC1 | - | - | - | - | - | - | . | .
